# Laboratory results reported in ChEMBL document CHEMBL1138007, “Examining the correlations between GSK-3 inhibitory properties and anti-convulsant efficacy of valproate and valproate-related compounds” (Bioorg Med Chem Lett, 2004).
# The source made the active and inactive calls. The rule behind the calls is not given here.
# Tests used:
# [1] = target: Glycogen synthase kinase-3 alpha (Homo sapiens) (UniProt P49840); assay: Inhibitory activity against Glycogen synthase kinase-3 alpha, expressed as percent control; parameters: concentration or dose not given beside the values
# Glycogen synthase kinase-3 alpha (Homo sapiens), sequence (P49840 2-483 limits assumed): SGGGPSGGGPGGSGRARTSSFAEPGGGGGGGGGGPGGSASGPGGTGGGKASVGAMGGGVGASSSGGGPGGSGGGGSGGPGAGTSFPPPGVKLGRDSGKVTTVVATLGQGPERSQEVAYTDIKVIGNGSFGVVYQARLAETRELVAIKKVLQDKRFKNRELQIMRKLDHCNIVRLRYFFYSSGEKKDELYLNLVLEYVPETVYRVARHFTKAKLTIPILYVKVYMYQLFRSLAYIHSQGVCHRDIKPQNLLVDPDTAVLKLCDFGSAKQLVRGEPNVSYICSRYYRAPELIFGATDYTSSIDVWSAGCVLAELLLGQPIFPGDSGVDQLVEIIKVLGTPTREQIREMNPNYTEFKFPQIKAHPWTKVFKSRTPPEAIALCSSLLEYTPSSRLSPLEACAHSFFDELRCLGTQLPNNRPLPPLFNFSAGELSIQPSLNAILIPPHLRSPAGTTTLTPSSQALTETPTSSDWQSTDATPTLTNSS
# Procedure, shortened: (§1)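 Recombinant GSK-3α or β, preincubated with compound (0-4 mM), then given phospho-glycogen synthase peptide-2 substrate and [γ-³²P]-ATP plus unlabelled ATP. Buffer: 20 mM MOPS, 0.25 mM Mg acetate, 5 mM MgCl₂, 5 mM β-glycerophosphate, 1 mM EGTA, 0.25 mM Na₃VO₄, 0.25 mM DTT. Reaction ran 30 min at 30 °C, then was spotted on phosphocellulose, acid-washed and scintillation-counted. Background-subtracted counts were normalized to uninhibited activity.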
# [2] = Inhibitory activity against Glycogen synthase kinase-3 beta, expressed as percent control; parameters: concentration or dose not given beside the values; procedure, shortened: as §1
# [3] = target: Glycogen synthase kinase-3 alpha (Homo sapiens) (UniProt P49840); assay: Inhibitory activity (0.5 mM) against Glycogen synthase kinase-3 alpha, expressed as percent control; parameters: scale not given: the % may be the effect or the level left; procedure, shortened: as §1
# [4] = Anti-convulsant activity in experimental animal model; + = less effective; format: functional
# [5] = Inhibitory activity (0.5 mM) against Glycogen synthase kinase-3 beta, expressed as percent control; parameters: scale not given: the % may be the effect or the level left; procedure, shortened: as §1
# [6] = Inhibitory activity (4 mM) against Glycogen synthase kinase-3 beta, expressed as percent control; parameters: scale not given: the % may be the effect or the level left; settings: in the assay text read “(0.5 mM)” for “(4 mM)”; procedure, shortened: as §1
# [7] = target: Glycogen synthase kinase-3 alpha (Homo sapiens) (UniProt P49840); assay: Inhibitory activity (4 mM) against Glycogen synthase kinase-3 alpha, expressed as percent control; parameters: scale not given: the % may be the effect or the level left; procedure, shortened: as §1
# [8] = Anti-convulsant activity in experimental animal model; +++ = more effective; format: functional
# [9] = Anti-convulsant activity in experimental animal model; ++ = relative to valproate; format: functional
# [10] = Inhibitory activity (20 mM) against Glycogen synthase kinase-3 beta, expressed as percent control; parameters: scale not given: the % may be the effect or the level left
Control [1] [%],Control [2] [%],SMILES,further results
100,91.3,CC/C=C(\CCC)C(=O)O,Activity [9]: Active
99.2,57.7,C=CCC(CCC)C(=O)O (stereo not given),Activity [8]: Active
80.4,35.5,CCCC(CCC)C(=O)O,Activity [9]: Active
96.6,83.9,CCCC(CCC)C(N)=O,Activity [8]: Active

# More lines, now with the values behind:
SMILES,Control [1] [%],Control [2] [%],further results
CCCC(CCC)C(=O)OC,104,81.8,
C=CCC(CCC)C(=O)OC (stereo not given),99.9,123,
CCC(CC)C(=O)O,,,Control [3]: 88.3%; Activity [4]: Weak activity; Control [5]: 56.1%; Control [6]: 56.1%; Control [7]: 0.5%
CCCC(C)(CCC)C(=O)OC,99.7,122,
CCCC(C)(CCC)C(=O)O,67.4,24.8,Activity [8]: Active
CCCC(CCC)C(=O)NO,54.2,49.1,Activity [8]: Active
CC/C=C(\CCC)C(=O)OC,61.3,33.3,
C=CCC(CCC)C(=O)OC(C)C (stereo not given),87.9,110,
[Cl-].[Li+],,,Control [10]: 19.5%
O=C1NC(=O)C(c2ccccc2[N+](=O)[O-])=C1Nc1ccc(O)c(Cl)c1,,,Control [10]: 4.6%
